Data on one compound can be found in ChEMBL document CHEMBL1138051, “Photodynamic therapy agent with a built-in apoptosis sensor for evaluating its own therapeutic outcome in situ” (2006).

Type in all cases: functional
The test system of assay [1] is HepG2. The assay can be described thus: Viability of human HepG2 cells at 1 uM relative to control by MTT assay. Particulars: read-out: Survival. Summed up:
(§1)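 HepG2 cells seeded 50000/well in complete DMEM and grown overnight at 37 °C. They were then exposed for 20 h to drug in DMEM with 0.8% BSA and rinsed. Cells were kept in dark with no illumination, then incubated 24 h at 37 °C. MTT 0.5 mg/mL was given for 2 h and solubilised in 70% 2-propanol/0.1 M HCl, with A570 read. Viability is relative to untreated cells (100%), 3 wells/condition, 3-8 experiments, mean ± standard error.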
(Tetrazolium assays rely on reduction of a dye to a coloured formazan, in cell work by metabolically active cells.)

In assay [2] the test system is HepG2. Kind of assay: Viability of human HepG2 cells in presence of 1 J/cm2 light at 1 uM relative to control by MTT assay. Particulars: HepG2, light or radiation study, read-out: Survival. The essentials:
(§2)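 HepG2 cells were plated 50000/well, grown overnight, then loaded 20 h with drug in DMEM/0.8% BSA. After rinsing into complete DMEM they were irradiated with a 670 nm laser at 20 mW/cm2 fluence rate. They were then incubated 24 h at 37 °C, given MTT 0.5 mg/mL for 2 h, solubilised in acidified 2-propanol, and A570 was read. Viability is versus untreated cells (100%), 3 wells/condition, 3-8 experiments, mean ± standard error.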

Assay [3] relates to HepG2. Kind of assay: Viability of human HepG2 cells in presence of 5 J/cm2 light at 1 uM relative to control by MTT assay. Conditions: HepG2, light or radiation study, read-out: Survival. The essentials: as §2
For assay [4], the system named is HepG2. The assay can be described thus: Viability of human HepG2 cells in presence of 7.5 J/cm2 light at 1 uM relative to control by MTT assay. Conditions: HepG2, light or radiation study, read-out: Survival. The essentials: as §2
The test system of assay [5] is HepG2. Kind of assay: Viability of human HepG2 cells at 5 uM relative to control by MTT assay. Conditions: read-out: Survival. The essentials:
as §1

Assay [6] relates to HepG2. Kind of assay: Viability of human HepG2 cells in presence of 1 J/cm2 light at 5 uM relative to control by MTT assay. Conditions: HepG2, light or radiation study, read-out: Survival. The essentials:
as §2

In assay [7] the test system is HepG2. The assay can be described thus: Viability of human HepG2 cells in presence of 5 J/cm2 light at 5 uM relative to control by MTT assay. Particulars: HepG2, light or radiation study, read-out: Survival. The essentials:
as §2

Assay [8] relates to HepG2. Kind of assay: Viability of human HepG2 cells in presence of 7.5 J/cm2 light at 5 uM relative to control by MTT assay. Conditions: HepG2, light or radiation study, read-out: Survival. The essentials:
as §2

In assay [9] the test system is HepG2. The assay can be described thus: Viability of human HepG2 cells at 15 uM relative to control by MTT assay. Conditions: read-out: Survival. The essentials: as §1
Assay [10] has as its system HepG2. The assay can be described thus: Viability of human HepG2 cells in presence of 1 J/cm2 light at 15 uM relative to control by MTT assay. Particulars: HepG2, light or radiation study, read-out: Survival. The essentials:
as §2

Assay [11] relates to HepG2. Kind of assay: Viability of human HepG2 cells in presence of 5 J/cm2 light at 15 uM relative to control by MTT assay. Particulars: HepG2, light or radiation study, read-out: Survival. Summed up: as §2
Assay [12] relates to HepG2. Kind of assay: Viability of human HepG2 cells in presence of 7.5 J/cm2 light at 15 uM relative to control by MTT assay. Conditions: HepG2, light or radiation study, read-out: Survival. Summed up:
as §2

The test system of assay [13] is HepG2. The assay can be described thus: Viability of human HepG2 cells at 30 uM relative to control by MTT assay. Conditions: read-out: Survival. The essentials: as §1
The subject of assay [14] is HepG2. Kind of assay: Viability of human HepG2 cells in presence of 1 J/cm2 light at 30 uM relative to control by MTT assay. Conditions: HepG2, light or radiation study, read-out: Survival. Summed up: as §2
For assay [15], the system named is HepG2. Kind of assay: Viability of human HepG2 cells in presence of 5 J/cm2 light at 30 uM relative to control by MTT assay. Particulars: HepG2, light or radiation study, read-out: Survival. The essentials: as §2
Assay [16] deals with HepG2. The assay can be described thus: Viability of human HepG2 cells in presence of 7.5 J/cm2 light at 30 uM relative to control by MTT assay. Conditions: HepG2, light or radiation study, read-out: Survival. Summed up: as §2

For the compound `C=Cc1c(C)c2cc3[nH]c(c4c5nc(cc6nc(cc1[nH]2)C(C)=C6CC)C(C)=C5C(=O)C4)[C@@](C)(CCC(=O)NCC(=O)N[C@@H](CC(=O)O)C(=O)N[C@@H](CCC(=O)O)C(=O)N[C@H](C(=O)N[C@@H](CC(=O)O)C(=O)NCC(=O)N[C@@H](CO)C(=O)NCC(=O)N[C@@H](CCCCNC(=O)CCCN(C)c1ccc(/N=N/c2ccc4nc5ccc(N(CC)CC)cc5[n+](-c5ccccc5)c4c2)cc1)C(=O)O)C(C)C)C3(C)C`, the viability at 1 µM in the assay with HepG2 [1] came out at 106%; in the assay on HepG2 [2], 90%; in the assay on HepG2 [3], 58%; with HepG2 [4] it was 6%. Further, the viability at 5 µM with HepG2 [5] is 105%; in the assay on HepG2 [6], 86%; in the assay on HepG2 [7], 20%; with HepG2 [8] it was 4%. For the same compound, the viability at 15 µM in the assay with HepG2 [9] is 108%; in the assay on HepG2 [10] it was 56%; in the assay with HepG2 [11], 11%; in the assay on HepG2 [12] it was 5%. Also, the viability at 30 µM in the assay with HepG2 [13] worked out at 117%; in the assay on HepG2 [14], 41%; with HepG2 [15], 7%; in the assay with HepG2 [16], 4%.
